ChEMBL document CHEMBL4813967, “Tackling resistance in chronic myeloid leukemia: Novel cell death modulators with improved efficacy” (Eur J Med Chem, 2021)

Key:
K562 [1] = assay: Induction of cell sensitization to imatinib in imatinib-resistant human K562 cells assessed as cell death at 10 uM incubated for 72 hrs in presence of 1 uM imatinib by PI staining based flow cytometry (reference value: 19%); type: functional
K562 [2] = assay: Induction of cell sensitization to imatinib in imatinib-resistant human K562 cells assessed as cell death at 5 uM incubated for 72 hrs in presence of 1 uM imatinib by PI staining based flow cytometry (reference value: 19%); type: functional
[3] = Cytotoxicity against human HS5 cells assessed as cell death at 5 uM incubated for 72 hrs by PI staining based flow cytometry; conditions: hs5, 72 h
Procedure, shortened: (§1)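 HS-5 stromal cells in DMEM with 10% FCS, 5% CO2, 37 °C. Seeded 0.5×10^5/well, given compound (5 µM) alone or with imatinib, and incubated 72 h. Cells stained with PI/Triton X-100 for 2 h at 4 °C. Dead cells counted by flow cytometry as sub-G1 nuclei. DMSO vehicle control included.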

COS-7 [4] = assay: Cytotoxicity against African green monkey COS7 cells assessed as cell viability at 10 uM incubated for 72 hrs by MTT assay; conditions: chlorocebus aethiops, cos-7, 72 h
[5] = Cytotoxicity against human HS5 cells assessed as cell death at 5 uM incubated for 72 hrs in presence of imatinib by PI staining based flow cytometry; conditions: hs5, 72 h; procedure, shortened: as §1
COS-7 [6] = assay: Cytotoxicity against African green monkey COS7 cells assessed as cell viability at 10 uM incubated for 72 hrs by MTT assay; type: cell-based; conditions: chlorocebus aethiops, cos-7, 72 h
Procedure, shortened: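 COS-7 cells in DMEM with 10% FCS and L-glutamine, no antibiotics or phenol red. Seeded 2×10^3/well in triplicate, grown 24 h, then compound added at 10 µM final and incubated 72 h. Modified MTT (tetrazolium) metabolic-activity readout by absorbance. DMSO control set to 100%; DMSO ≤0.1%. Mean + SD of ≥3 experiments, triplicate determinations.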

K562 [7] = assay: Cytotoxicity against imatinib-resistant human K562 cells assessed as cell death at 5 uM incubated for 72 hrs by propidium iodide staining based flow cytometry; conditions: k562, 72 h
Procedure, shortened: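 K562-resistant cells, a doxorubicin-resistant K562 subclone (KD225), grown in RPMI 1640 with 10% FCS. Seeded 2×10^5/well and exposed 72 h to compound alone or with 1 µM imatinib. PI/Triton X-100 staining 2 h at 4 °C; flow cytometry scoring sub-G1 nuclei as dead cells. DMSO vehicle (≤0.1%) controls. Mean ± SEM of ≥3 experiments.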

[8] = target: T1, Peroxisome proliferator-activated receptor gamma (Homo sapiens, UniProt P37231); assay: Agonist activity at Gal4-fused human PPARgamma transfected in African green monkey COS7 cells co-transfected with pGal5-TK-pGL3 and pRenilla-CMV assessed as receptor transactivation at 10 uM incubated for 39 hrs by dual luciferase reporter gene assay relative to piaglitazone; type: cell-based; conditions: COS-7, human, read-out: max activation
T1 sequence (P37231 whole entry): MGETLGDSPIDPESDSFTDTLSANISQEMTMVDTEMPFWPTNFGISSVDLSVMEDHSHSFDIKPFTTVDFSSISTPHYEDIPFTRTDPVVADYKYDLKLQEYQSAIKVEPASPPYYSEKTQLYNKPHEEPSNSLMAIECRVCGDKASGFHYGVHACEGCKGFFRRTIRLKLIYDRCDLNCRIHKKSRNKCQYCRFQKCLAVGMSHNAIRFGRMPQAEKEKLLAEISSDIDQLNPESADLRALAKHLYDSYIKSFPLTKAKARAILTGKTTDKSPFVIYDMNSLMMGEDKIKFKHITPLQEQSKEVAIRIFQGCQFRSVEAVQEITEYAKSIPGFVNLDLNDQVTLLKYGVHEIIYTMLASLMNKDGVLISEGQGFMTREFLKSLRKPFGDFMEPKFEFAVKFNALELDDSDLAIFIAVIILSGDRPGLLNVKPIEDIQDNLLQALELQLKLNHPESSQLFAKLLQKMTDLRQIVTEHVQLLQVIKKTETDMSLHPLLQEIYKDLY
Procedure, shortened: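 COS-7 cells (10^4/well, triplicates) grown 24 h, then transiently transfected with pGal5-TK-pGL3 (90 ng), pGal4-hPPARγDEF (9 ng) and pRenilla-CMV (3 ng). Compound added 7 h later, incubation 39 h. Cells lysed by freezing at -80 °C overnight plus lysis buffer. Firefly luciferase normalised to Renilla. Activity at 10 µM expressed relative to pioglitazone at 10 µM (100%). Mean ± SD of ≥3 experiments.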

[9] = target: T2, Signal transducer and activator of transcription 5A (Homo sapiens) (UniProt P42229); assay: Inhibition of STAT5 phosphorylation at Y694/699 residue in imatinib-resistant human K562 cells assessed as phosphorylated STAT5 level at 5 uM incubated for 6 hrs in presence of imatinib by Jess Simple Western immunoassay (reference value: 100%); type: cell-based; design: scale not given: the % may be the effect or the level left
T2 sequence (whole entry): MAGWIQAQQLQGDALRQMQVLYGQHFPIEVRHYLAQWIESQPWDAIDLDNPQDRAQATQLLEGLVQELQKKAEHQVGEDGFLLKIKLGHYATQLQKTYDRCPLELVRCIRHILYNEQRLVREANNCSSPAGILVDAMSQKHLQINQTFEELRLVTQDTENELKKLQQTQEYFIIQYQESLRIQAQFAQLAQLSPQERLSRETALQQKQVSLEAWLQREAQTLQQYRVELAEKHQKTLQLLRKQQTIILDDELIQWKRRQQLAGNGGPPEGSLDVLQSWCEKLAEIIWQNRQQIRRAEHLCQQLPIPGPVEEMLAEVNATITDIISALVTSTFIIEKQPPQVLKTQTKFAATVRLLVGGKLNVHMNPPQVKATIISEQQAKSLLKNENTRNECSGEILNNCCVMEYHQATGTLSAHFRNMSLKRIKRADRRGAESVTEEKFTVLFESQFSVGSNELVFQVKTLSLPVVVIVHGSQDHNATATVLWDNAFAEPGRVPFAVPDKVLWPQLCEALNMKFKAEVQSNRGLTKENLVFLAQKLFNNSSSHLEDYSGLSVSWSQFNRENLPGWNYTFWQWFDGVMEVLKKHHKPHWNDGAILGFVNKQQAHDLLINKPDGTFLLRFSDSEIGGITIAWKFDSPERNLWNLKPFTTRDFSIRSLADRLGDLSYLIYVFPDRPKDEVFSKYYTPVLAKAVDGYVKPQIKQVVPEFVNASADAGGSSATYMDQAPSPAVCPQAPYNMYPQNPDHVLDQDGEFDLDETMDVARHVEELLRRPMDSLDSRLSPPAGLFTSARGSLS

[10] = Modulation of STAT5 expression in imatinib-resistant human K562 cells assessed as STAT5 level at 5 uM measured after 6 hrs by Jess Simple Western immunoassay (reference value: 100%); type: functional
Procedure, shortened: (§2)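 K562-resistant (doxorubicin-resistant KD225) cells treated 6 h with compound at 5 µM, alone or with 1 µM imatinib, against a DMSO control. Total protein extracts analysed by capillary Jess Simple Western. STAT5 antibody 10 µg/ml with 0.2 mg/ml lysate; pSTAT5 (Y694/699) antibody 20 µg/ml with 2 mg/ml lysate. GAPDH (0.4 µg/ml) as loading reference; HRP anti-rabbit secondary.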

[11] = Modulation of STAT5 expression in imatinib-resistant human K562 cells assessed as STAT5 level at 5 uM measured after 6 hrs in presence of imatinib by Jess Simple Western immunoassay (reference value: 100%); type: functional
[12] = target: T2, Signal transducer and activator of transcription 5A (Homo sapiens); assay: Inhibition of STAT5 phosphorylation at Y694/699 residue in imatinib-resistant human K562 cells assessed as phosphorylated STAT5 level at 5 uM incubated for 6 hrs by Jess Simple Western immunoassay (reference value: 100%); type: cell-based; design: scale not given: the % may be the effect or the level left; procedure, shortened: as §2

| SMILES | Activity (K562 [1]) [%] | Activity (K562 [2]) [%] | Activity [3] | Activity (COS-7 [4]) | Activity [5] | Activity (COS-7 [6]) | Activity (K562 [7]) | Emax at 10 µM [8] [%] | Activity [9] [%] | Activity [10] [%] | Activity [11] [%] | Activity [12] [%] |
| --- | --- | --- | --- | --- | --- | --- | --- | --- | --- | --- | --- | --- |
| CCCc1nc2ccc(Br)cc2n1Cc1ccc(-c2ccccc2C(=O)OC)cc1 | 63 | – | – | – | – | – | – | – | – | – | – | – |
| CCCc1nc2c(OC)cccc2n1Cc1ccc(-c2ccccc2C#N)cc1 | >85 | 50 | Non-Toxic | Non-Toxic | Non-Toxic | Non-Toxic | <= 20% | 45.9 | – | – | – | – |
| CCCc1nc2c(C)cccc2n1Cc1ccc(-c2ccccc2C#N)cc1 | >85 | 50 | Non-Toxic | Non-Toxic | Non-Toxic | Non-Toxic | <= 20% | 32.2 | – | – | – | – |
| CCCc1nc2ccccc2n1Cc1ccc(-c2ccccc2C#N)cc1 | >85 | 50 | Non-Toxic | Non-Toxic | Non-Toxic | Non-Toxic | <= 20% | 64.5 | 3 | 98 | 96 | 78 |
| CCCc1nc2ccccc2n1Cc1ccc(-c2ccccc2C(=O)OC)cc1 | >85 | 57 | Non-Toxic | Non-Toxic | Non-Toxic | Non-Toxic | <= 20% | 21.6 | 2 | 112 | 112 | 104 |
| CCCc1nc2c(OC)cccc2n1Cc1ccc(-c2ccccc2C(=O)OC)cc1 | >85 | 57 | Non-Toxic | Non-Toxic | Non-Toxic | Non-Toxic | <= 20% | 20.7 | – | – | – | – |
| CCCc1nc2c(Cl)cccc2n1Cc1ccc(-c2ccccc2C#N)cc1 | >85 | 50 | Non-Toxic | Non-Toxic | Non-Toxic | Non-Toxic | <= 20% | 68.4 | 12 | 107 | 109 | 81 |
| CCCc1nc2c(F)cccc2n1Cc1ccc(-c2ccccc2C#N)cc1 | >85 | 50 | Non-Toxic | Non-Toxic | Non-Toxic | Non-Toxic | <= 20% | 76 | 1 | 105 | 96 | 89 |
| CCCc1nc2c(F)cccc2n1Cc1ccc(-c2ccccc2C(=O)OC)cc1 | >85 | 26 | Non-Toxic | Non-Toxic | Non-Toxic | Non-Toxic | <= 20% | 14.7 | 42 | 98 | 103 | 102 |
| CCCc1nc2c(N)cccc2n1Cc1ccc(-c2ccccc2C(=O)OC)cc1 | – | 26 | Non-Toxic | Non-Toxic | Non-Toxic | Non-Toxic | <= 20% | 0.11 | – | – | – | – |
| CCCc1nc2cc(Br)ccc2n1Cc1ccc(-c2ccccc2C(=O)OC)cc1 | 31 | – | – | – | – | – | – | – | – | – | – | – |
| CCCc1nc2c(Br)cccc2n1Cc1ccc(-c2ccccc2C(=O)OC)cc1 | 66 | 26 | Non-Toxic | Non-Toxic | Non-Toxic | Non-Toxic | <= 20% | 11.6 | 27 | 103 | 116 | 89 |
| CCCc1nc2c(N)cccc2n1Cc1ccc(-c2ccccc2C#N)cc1 | – | 28 | Non-Toxic | Non-Toxic | Non-Toxic | Non-Toxic | <= 20% | 43 | – | – | – | – |
| CCCc1nc2c(C)cccc2n1Cc1ccc(-c2ccccc2C(=O)OC)cc1 | >85 | 40 | Non-Toxic | Non-Toxic | Non-Toxic | Non-Toxic | <= 20% | 13.8 | – | – | – | – |
| CCCc1nc2c([N+](=O)[O-])cccc2n1Cc1ccc(-c2ccccc2C(=O)OC)cc1 | >85 | 57 | Non-Toxic | Non-Toxic | Non-Toxic | Non-Toxic | <= 20% | 15 | – | – | – | – |
| CCCc1nc2c([N+](=O)[O-])cccc2n1Cc1ccc(-c2ccccc2C#N)cc1 | >85 | 50 | Non-Toxic | Non-Toxic | Non-Toxic | Non-Toxic | <= 20% | 37.9 | – | – | – | – |
